Measurements reported in ChEMBL document CHEMBL1157725 (Bioorg Med Chem, 2010).

Columns and labels:
MCF7 = assay: Antiproliferative activity against human MCF7 cells after 24 hrs by SRB assay; format: functional, cell-based; conditions: MCF7, 24 h
Summary of the method: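 MCF-7 cells are grown for 24 h with or without drug, then for a further 48 h. Total cell protein is measured by sulforhodamine B staining, and the IC₅₀ is derived from it.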

[1] = Inhibition of tubulin in rat A10 cells assessed as induction of cellular microtubule disassembly after 18 hrs by indirect immunofluorescence technique; format: cell-based; conditions: A10, 18 h
Summary of the method: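 A-10 cells plated on glass coverslips and treated with compound at varying concentrations for 18 h. After fixation, microtubules immunostained with a β-tubulin antibody (indirect immunofluorescence) and nuclei stained with DAPI. Read by fluorescence microscopy. Percentage of cellular microtubule loss estimated visually across the concentration range.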

COc1ccc(/C=C\c2cc(OC)c(OC)c(OC)c2)cc1O [COMBRETASTATIN A4]
IC50 (MCF7): 32 nM | EC50 [1]: < 25 nM
